Shown are actives, neighbours in structure and some others; about 1.4% of the full set was active somewhere.
Mot1-301 SUMO = SUMOylation pathway inhibition by Mot1-301 growth rescue; growth rescue, % at 18.8 µM; S. cerevisiae Mot1-301 growth rescue, ATP luminescence, 38.5C; percent above DMSO median, 100 means doubled; 320,000 compounds, 1% hits;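 active = every valid replicate shows activation above 250% relative to neutral control wells; inactive = the rest, any valid replicate at or below 250%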
GASC-1 inh = inhibitors of human GASC-1 (JMJD2C) demethylase. AID 2099. GST-JMJD2C(1-420) H3K9me3 demethylation, DELFIA europium. Q9H3R0. 330,000 compounds, 0.069% hits. inhibition, % at 2.35 µM;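 active = more than half of a compound's replicate wells show inhibition beyond 50%, single wells judged on their own value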;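 note: signal counts dimethyl H3K9 product captured on neutravidin plate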
Target sequence (Q9H3R0 1-420 limits assumed): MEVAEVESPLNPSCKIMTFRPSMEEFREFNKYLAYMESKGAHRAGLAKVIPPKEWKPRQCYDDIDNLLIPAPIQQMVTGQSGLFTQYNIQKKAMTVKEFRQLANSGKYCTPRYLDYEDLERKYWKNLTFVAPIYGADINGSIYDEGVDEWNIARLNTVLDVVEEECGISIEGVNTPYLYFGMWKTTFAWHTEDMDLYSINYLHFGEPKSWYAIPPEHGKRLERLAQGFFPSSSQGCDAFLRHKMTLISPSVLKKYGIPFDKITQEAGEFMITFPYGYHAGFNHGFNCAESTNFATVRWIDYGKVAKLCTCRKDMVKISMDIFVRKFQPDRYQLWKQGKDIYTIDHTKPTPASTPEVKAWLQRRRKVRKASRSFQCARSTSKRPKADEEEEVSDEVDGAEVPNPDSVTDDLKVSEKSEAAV
HIF act = HIF pathway transcriptional activation. 300,000 compounds, 0.32% hits. activation, % at 7.5 µM (by protocol). U2OS HRE-luciferase reporter, luminescence; normalized: DMSO 0%, desferrioxamine 100%;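 active = mean activation of at least 10% of the iron chelator positive control signal, with at least half of replicates also reaching 10%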
T cell modulator = T cell immune modulation candidate. 2C CD8+ T cell-vesicle binding, flow cytometry; stronger effect = lower value. response (vesicle binding), % at 7 µM. AID 2052. 330,000 compounds, 0.068% hits;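 active = response, share of CD8 T cells binding vesicles, and their 90th percentile fluorescence all below set limits, cut at about 80% in these data, passing the limit was not always enough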;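 note: values below 100% mean blocked vesicle binding to the CD8+ T cells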
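Incubation: binding step 1.5 h, 37 °C, antibody labelling 20 min, ice; system: murine 2C transgenic CD8+ T lymphocytes; technique: cytometric PE anti-B7-1 and Alexa647 anti-CD8 signals after 1% paraformaldehyde fixation; also added: QL9-charged Drosophila Ld/ICAM-1/B7-1 vesicles; control set: naked versus QL9-loaded vesicles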
Yeast Mot1 SUMO = inhibits SUMO pathway, affecting Mot1-301 yeast growth. shares compounds with Mot1-301 SUMO. 2,300 tested, under 10 active. S. cerevisiae Mot1-301 galactose growth, ATP luminescence, 24 h; -100 = growth of slx-deleted rescue strain. growth activity, percent, % at 42 µM;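 active = Signal drops as the depositor expects, and the fitted half-maximal dose is no more than ten times the top valid tested dose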;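 note: more negative values mean stronger growth rescue toward the control strain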
Large screens that a line does not name were inactive (follow-up assays come after a bar, where shown).

CN(CC(=O)Nc1ccccc1C(=O)NC1CC1)Cc1ccc(N(C)C)cc1	none (no result: HIF act)
COc1cc(-c2nnc(COC(=O)c3ccc(C)o3)o2)cc(OC)c1OC	none (no result: HIF act)
O=C(COC(=O)c1ccc([N+](=O)[O-])cc1)Nc1ccccc1C(=O)NC1CC1	none (no result: HIF act)
O=C(c1cc(N2C(=O)C3C4CCC(C4)C3C2=O)ccc1Cl)N1CCCCCC1 (centres undefined)	Mot1-301 SUMO 361.0 | Yeast Mot1 SUMO inactive
CN1CCN(c2nc3c(c(=O)[nH]c(=O)n3C)n2Cc2ccc(Cl)cc2)CC1	none
O=C(COc1ncnc2c(Cl)cc(Cl)cc12)NCCC1=CCCCC1	Mot1-301 SUMO 420.3 | Yeast Mot1 SUMO inactive
CC(=O)N1CCC2(CC1)CC(=O)c1cc(OCC(=O)N3CCCC3)ccc1O2	Mot1-301 SUMO 488 | Yeast Mot1 SUMO inactive
O=C(Cn1sc2ccccc2c1=O)NC12CC3CC(CC(C3)C1)C2	Mot1-301 SUMO 387 | Yeast Mot1 SUMO inactive
O=C1c2ccccc2C(=O)c2c1cccc2N1CCOCC1	none
O/N=C(\c1ccccc1)c1nccc2ccccc12	none
CC(=O)Nc1ccc(/C(C)=N/NC(=O)c2ccncc2)cc1	Mot1-301 SUMO active | Yeast Mot1 SUMO inactive
CC(NC(=O)CCc1nnc(-c2ccc(-c3ccccc3)cc2)o1)c1nc2ccccc2[nH]1 (centres undefined)	Mot1-301 SUMO 452 | Yeast Mot1 SUMO inactive
Cc1ccc(C)c(CNc2ccc(S(=O)(=O)N3CCCCC3)cc2)c1	none (no result: HIF act)
O=C(CN1C(=O)NC2(CCCC2)C1=O)N1CCN(S(=O)(=O)c2ccccc2[N+](=O)[O-])CC1	none
CCCCn1c2nc3ccccc3nc2c2c(=O)n(CCC)cnc21	Mot1-301 SUMO 730.8 | Yeast Mot1 SUMO inactive
O=C(c1cc(N2C(=O)C3C4CCC(C4)C3C2=O)ccc1Cl)N1CCN(c2ccc(F)cc2)CC1 (centres undefined)	none
COc1ccc(OC)c(CCNC(=O)c2ccc3c(c2)N(Cc2ccc(F)cc2)CCS3)c1	Mot1-301 SUMO 365 | Yeast Mot1 SUMO inactive
O=C(OCc1nc2ccsc2c(=O)[nH]1)c1ccco1	Mot1-301 SUMO 651 | Yeast Mot1 SUMO inactive
O=C(CCSc1nnc(-c2ccncc2)o1)Nc1ccc(Cl)cc1	Mot1-301 SUMO 450 | Yeast Mot1 SUMO inactive
CCN1C(=O)N(S(=O)(=O)C(F)(F)F)[C@@H](c2ccccc2)C(C(=O)OC)=C1C	none
CCOc1ccc(NC(=O)CC2C(=O)N(c3ccc(OC)cc3)C(=S)N2Cc2ccccn2)cc1 (centres undefined)	none
O=C(CSc1nccc(=O)[nH]1)c1cc2ccccc2o1	Mot1-301 SUMO 586 | Yeast Mot1 SUMO inactive
COc1ccccc1NS(=O)(=O)c1cc(NC(=O)CCc2nc3ccccc3c(=O)[nH]2)ccc1C	none
CC1CCN(CCNC(=O)C2CCCN(S(=O)(=O)c3cccc4nsnc34)C2)CC1 (centres undefined)	Mot1-301 SUMO 453.9 | Yeast Mot1 SUMO inactive
COc1ccc(C(=O)c2c(C)c3cc(C)ccc3n2CC(O)CN2CCOCC2)cc1 (centres undefined)	Mot1-301 SUMO 924.2 | Yeast Mot1 SUMO inactive
COC(=O)c1ccc(CSc2nc3c(c(=O)n2-c2ccccc2)SCC3)o1	none
CC(=O)NC1C(=O)N=C(SCC(=O)Nc2ccc(C(F)(F)F)cc2Cl)NC1=O (centres undefined)	none
Cn1cc(CNC(=O)C2CCC(=O)N(Cc3ccc(Cl)cc3)C2)cn1 (centres undefined)	none
O=C(c1cnn2c(C(F)(F)F)cc(-c3ccco3)nc12)N1CCCc2ccccc21	Mot1-301 SUMO 908.2 | Yeast Mot1 SUMO inactive
COCCN(C(=O)c1csnn1)C(C(=O)NC1CCCCC1)c1ccccc1 (centres undefined)	Mot1-301 SUMO 441.1 | Yeast Mot1 SUMO inactive
COc1ccccc1NC(=O)COC(=O)CC(C)(C)CC1=NS(=O)(=O)c2ccccc2N1	Mot1-301 SUMO 395.6 | Yeast Mot1 SUMO inactive
CCC(=O)Nc1ccc(F)c(Cl)c1	none
CCOC(=O)C1CCN(c2c(NCc3ccc(C(=O)Nc4ccc(C)cc4)cc3)c(=O)c2=O)CC1	none
CCCCCCNc1c(C(=O)OCC)c(=O)[nH]c2ccccc12	Mot1-301 SUMO 777.7 | Yeast Mot1 SUMO inactive
CCOc1c(Cl)cc(CNCC(O)c2ccccc2)cc1OC (centres undefined)	Mot1-301 SUMO 614 | Yeast Mot1 SUMO inactive
CC(C)C1OC2(C)OC(=N)C1(C#N)C(C#N)(C#N)C2c1ccccc1 (centres undefined)	Mot1-301 SUMO 414.1 | Yeast Mot1 SUMO inactive
COC(=O)c1cc(Cl)c(NC(=O)C(C)C)cc1OC	Mot1-301 SUMO 661 | Yeast Mot1 SUMO inactive
COc1c(Cl)cc(Cl)cc1C(=O)Nc1ccc(CN2CCCCC2)cc1	none
CCC(CC)NC(=O)c1oc2ccccc2c1COc1ccccc1	Mot1-301 SUMO 518 | Yeast Mot1 SUMO inactive
O=C(CSc1nc2ccccc2[nH]1)NCc1ccco1	none
CC(NC(=O)Cc1ccsc1)c1ccc(Cl)cc1Cl (centres undefined)	none
O=C(Nc1cccc(F)c1)c1cc(S(=O)(=O)N2CCOCC2)cs1	none
COc1ccc(C(=O)N/C(=C\c2cn(C)c3ccccc23)C(=O)OCCN(C)C)cc1	Mot1-301 SUMO 506.8 | Yeast Mot1 SUMO inactive
COc1ccc(-c2nnc(SCC(=O)NCc3cccs3)n2C)cc1	none
O=C(NCCCn1ccnc1)c1ccc(Cl)cc1	Mot1-301 SUMO 574 | Yeast Mot1 SUMO inactive
COc1ccccc1N1CCN(CCN2C(=O)C3CCCCN3C2=O)CC1 (centres undefined)	Mot1-301 SUMO 454.4 | Yeast Mot1 SUMO inactive
Nc1ccc(/C=C/C(=O)c2ccco2)cc1	none
Cc1ccc(C(=O)NC(Cc2c[nH]c3ccccc23)C(=O)O)o1 (centres undefined)	Mot1-301 SUMO active | Yeast Mot1 SUMO inactive
CC1=C(C(=O)Nc2ccccc2C(F)(F)F)C(c2sccc2C)NC(=S)N1 (centres undefined)	none
Cc1nc(S/C(=C/c2ccc(OCc3ccc(C(=O)O)cc3)cc2)C(=O)O)n[nH]1	none
CCC(C)c1ccccc1NC(=O)CN(C)CCOc1ccc(Cl)cc1 (centres undefined)	none
CCOC(=O)c1[nH]c2ccc(Br)cc2c1NC(=O)CCN1CCN(C(=O)OCC)CC1	none
COc1ccc(C(=O)NC(=S)N2CC(C)OC(C)C2)cc1OC (centres undefined)	none
NS(=O)(=O)c1ccc(CCNC(=O)CNC(=O)c2ccc(Br)o2)cc1	none (no result: HIF act)
N#Cc1cnc(NN)nc1	none
O=Cc1ccccc1OCCN1CCCC1=O	Mot1-301 SUMO 734.1 | Yeast Mot1 SUMO inactive
CCN(CC)CCNC(=O)c1c(O)c2c([nH]c1=O)CCCC2	none (no result: HIF act)
CC(C)CCn1c(=O)c2ccccc2c2ccccc2c1=O	Mot1-301 SUMO active (no result: HIF act) | Yeast Mot1 SUMO inactive
CCN(C(=O)COC(=O)CNC(=O)c1ccc(C)s1)c1ccccc1	none
O=C(O)CCC(=O)N1CCC(n2nnc3cc(C(F)(F)F)ccc32)CC1	none
CC1CN(CCCOc2ccc([N+](=O)[O-])cc2)CC(C)O1 (centres undefined)	Mot1-301 SUMO 463.4 | Yeast Mot1 SUMO inactive
COc1cc(C(=O)NCCOc2cc(C)cc(C)c2)cc(OC)c1OC	Mot1-301 SUMO 631 | Yeast Mot1 SUMO inactive
CC(C(=O)NC1(C#N)CCCCC1)N(C)CC(=O)Nc1ccc(Cl)c(Cl)c1 (centres undefined)	none (no result: HIF act)
CC(=O)c1cccc(NC(=O)CNC(=O)c2sc3ccccc3c2Cl)c1	Mot1-301 SUMO 664 | Yeast Mot1 SUMO inactive
